Assay results gathered from unrelated publications.
Each line is one published result; the experiments were not run side by side.
Medium: plasma
Route: intravenous

Cc1noc(-c2cc3cc(-c4nc(C(=O)NCc5ccncc5)[nH]c4C)ccc3[nH]2)n1 — Vd (Sprague-Dawley rat; 1 mg/kg): 1.5 L/kg
CCOC(=O)[C@@]12C[C@@H]1[C@@H](n1ccc3c(NC)nc(C#Cc4ccc(Cl)s4)nc31)[C@H](O)[C@@H]2O — Vd (male Sprague-Dawley rat; 0.5 mg/kg): 33.8 L/kg
COc1ccc2c(Cc3ccccc3F)c3n(c(=O)c2c1OC)CCc1cc2c(cc1-3)OCO2 — Vd (rat; 5 mg/kg): 0.32 L/kg
CCCCCCCCCCCCCCCc1ccc(CP(=O)(O)O)cc1 — Vd (male Sprague-Dawley rat; 5.8 mg/kg): 3.9 L/kg
C#Cc1cnc2nc(O)n(C(CC)CC)c2n1 — Vd (Sprague-Dawley rat; 1 mg/kg): 0.8 L/kg
O=C(c1cc(Cc2n[nH]c(=O)c3ccccc23)ccc1F)N1CCN(C(=O)C2CC2)CC1 — Vd (female Sprague-Dawley rat): 0.201 L
CN1CCC(COc2cnc(-c3cccc(Cn4nc(-c5cccc(C#N)c5)ccc4=O)c3)nc2)CC1 — Vd (male Sprague-Dawley rat; 1 mg/kg): 19 L/kg
CCc1cc(OC)c2nccc(N3CCc4c(cc(Cn5ccnc5)cc4-c4cn(C)nc4C(F)(F)F)C3=O)c2c1 — Vd (male Sprague-Dawley rat; 3 mg/kg): 3.1 L/kg
CCCC[C@@H]1NC(=O)[C@H](Cc2ccc(O)cc2)NC(=O)[C@@H]2CCCN2C(=O)[C@H](CC(=O)O)NC(=O)[C@H](C)NC(=O)[C@H](Cc2ccccc2)NC(=O)[C@@H]2CSCCC(=O)N3CN(CN(C3)C(=O)CCSC[C@@H](C(=O)N[C@@H](C)C(N)=O)NC1=O)C(=O)CCSC[C@H](NC(C)=O)C(=O)N[C@@H](CC(C)(C)C)C(=O)N1CCC[C@H]1C(=O)N[C@@H](CCC(=O)O)C(=O)N[C@H](CCCCNC(=O)CCc1cn(CCOCCOCCOCCOCCOCCC(=O)N[C@H]3CSCCC(=O)N4CN5CN(C4)C(=O)CCSC[C@H](NC(=O)[C@@H](CC(=O)O)NC(=O)[C@H](Cc4cccc6ccccc46)NC(=O)[C@@H]4CCCN4C3=O)C(=O)N[C@@H](CCSC)C(=O)N[C@@H](CCCCNC(=N)N)C(=O)N[C@@H](CC(=O)O)C(=O)N[C@@H](Cc3c[nH]c4ccccc34)C(=O)N[C@@H](CO)C(=O)N[C@@H]([C@@H](C)O)C(=O)N3CCC[C@H]3C(=O)N3C[C@H](O)C[C@H]3C(=O)N[C@@H](Cc3c[nH]c4ccccc34)C(=O)N[C@H](C(N)=O)CSCCC5=O)nn1)C(=O)N1CCC[C@H]1C(=O)N[C@@H](Cc1ccc(O)cc1)C(=O)N2 — Vd (rat; 2 mg/kg): 1 L/kg
COc1cc(F)ccc1-c1ncnc(Nc2cccc(C[S@](C)(=N)=O)c2)n1 — Vd (male Wistar rat): 1 L/kg
CCCC[C@@H]1NC(=O)[C@H](Cc2ccc(O)cc2)NC(=O)[C@@H]2CCCN2C(=O)[C@H](CC(=O)O)NC(=O)[C@H](C)NC(=O)[C@H](Cc2ccccc2)NC(=O)[C@@H]2CSCCC(=O)N3CN(CN(C3)C(=O)CCSC[C@@H](C(=O)N[C@@H](C)C(N)=O)NC1=O)C(=O)CCSC[C@H](NC(C)=O)C(=O)N[C@@H](CC(C)(C)C)C(=O)N1CCC[C@H]1C(=O)N[C@@H](CCC(=O)O)C(=O)N[C@H](CCCCNC(=O)CCc1cn(CCOCCOCCOCCOCCOCCOCCOCCOCCOCCOCCNC(=O)c3cc(C(=O)NCCOCCOCCOCCOCCOCCOCCOCCOCCOCCOCCn4cc(CCC(=O)NCCCC[C@H]5NC(=O)[C@H](CCC(=O)O)NC(=O)[C@@H]6CCCN6C(=O)[C@H](CC(C)(C)C)NC(=O)[C@@H](NC(C)=O)CSCCC(=O)N6CN7CN(C6)C(=O)CCSC[C@H](NC(=O)[C@H](Cc6ccc(O)cc6)NC(=O)[C@@H]6CCCN6C5=O)C(=O)N[C@@H](Cc5ccccc5)C(=O)N[C@@H](C)C(=O)N[C@@H](CC(=O)O)C(=O)N5CCC[C@H]5C(=O)N[C@@H](Cc5ccc(O)cc5)C(=O)N[C@@H](CCCC)C(=O)N[C@H](C(=O)N[C@@H](C)C(N)=O)CSCCC7=O)nn4)cc(C(=O)NCCOCCOCCOCCOCCOCCOCCOCCOCCOCCOCCn4cc(CCC(=O)N[C@H]5CSCCC(=O)N6CN7CN(C6)C(=O)CCSC[C@H](NC(=O)[C@@H](CC(=O)O)NC(=O)[C@H](Cc6cccc8ccccc68)NC(=O)[C@@H]6CCCN6C5=O)C(=O)N[C@@H](CCSC)C(=O)N[C@@H](CCCCNC(=N)N)C(=O)N[C@@H](CC(=O)O)C(=O)N[C@@H](Cc5c[nH]c6ccccc56)C(=O)N[C@@H](CO)C(=O)N[C@@H]([C@@H](C)O)C(=O)N5CCC[C@H]5C(=O)N5C[C@H](O)C[C@H]5C(=O)N[C@@H](Cc5c[nH]c6ccccc56)C(=O)N[C@H](C(N)=O)CSCCC7=O)nn4)c3)nn1)C(=O)N1CCC[C@H]1C(=O)N[C@@H](Cc1ccc(O)cc1)C(=O)N2 — Vd (rat; 2 mg/kg): 1 L/kg
C[C@]12CC[C@H](n3ccnc3)CC1=CC[C@@H]1[C@@H]2CC[C@]2(C)C(n3cnc4ccccc43)=CC[C@@H]12 — Vd (Sprague-Dawley rat; 1 mg/kg): ~6 L/kg
